Source: ChEMBL document CHEMBL1128514, “9-substituted acridine derivatives with long half-life and potent antitumor activity: synthesis and structure-activity relationships” (J Med Chem, 1995)
Several values for one entry are separate records, joined by “and”; a condition that tells them apart may be missing. Identical values can stand only once.

Columns and labels:
HL-60 = assay: In vitro cytotoxicity against human leukemic HL-60 cell line.; type: functional, cell-based
How it was run: (§1)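 Growth inhibition over 72 h by XTT tetrazolium microculture assay with phenazine methosulfate-XTT for 6 h at 37 °C. Absorbance read at 450 and 630 nm. Six to seven concentrations per compound; IC50 from median-effect plot.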

DNA topoisomerase II = DNA topoisomerase II (Homo sapiens, UniProt P11388+Q02880); assay: In vitro 50% inhibition of topoisomerase II mediated k-DNA decatenation; type: protein assay
CCRF S-180 = assay: The compound was tested for the cytotoxicity against S180 cell lines; type: functional, cell-based; settings: Mus musculus; how it was run: as §1
L1210 = assay: The compound was tested for the cytotoxicity against L1210 cell lines; type: functional, cell-based; settings: Mus musculus; how it was run: as §1
Mus musculus [1] = assay: The compound (7.5 mg/kg, ip) was tested for change in average weight of BDF2 mice bearing B16 melanoma.; type: functional
How it was run: (§2)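 BD2F1 female mice, 19-21 g, carrying subcutaneous tumor brei (0.2 mL); compounds in DMSO given ip once daily × 5 starting day 3. Average body weight change (g) taken on day 14. Five mice per dose; untreated and DMSO-vehicle controls.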

Mus musculus [2] = assay: The compound (10 mg/kg, ip) was tested for change in average weight of BDF2 mice bearing B16 melanoma.
Mus musculus [3] = assay: The compound (7.5 mg/kg, ip) was tested for change in average weight of BDF2 mice bearing Lewis lung carcinoma.; type: functional; how it was run: as §2
Mus musculus [4] = assay: The compound (7.5 mg/kg, ip) was tested for change in average weight of BDF2 mice bearing E0771 mammary adenocarcinoma; type: functional; how it was run: as §2
Mus musculus [5] = assay: The compound (10 mg/kg, ip) was tested for change in average weight of BDF2 mice bearing Lewis lung carcinoma.
Mus musculus [6] = species on record: Mus musculus; assay: Average tumor volume of the Lewis lung carcinoma; type: functional
How it was run: (§3)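 BD2F1 female mice, 19-21 g, given subcutaneous 0.2 mL solid tumor brei; dosed ip in DMSO daily for 5 days from day 3 (AHMA 7.5-10 mg/kg, VP-16 10, m-AMSA 5 mg/kg). Tumor volume on day 14 as length × width × width/2 (mm3), expressed as T/C versus untreated. Five mice per dose; DMSO-only group included; two experiments.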

Mus musculus [7] = species on record: Mus musculus; assay: Average tumor volume of the B-16 melanoma; type: functional; how it was run: as §3
Mus musculus [8] = assay: The compound ( ip) was tested for change in average weight of BDF2 mice bearing E0771 mammary adenocarcinoma.
Mus musculus [9] = species on record: Mus musculus; assay: Average tumor volume of the E0771 mammary adenocarcinoma,; type: functional; how it was run: as §3
DC3F/AD-II = assay: The compound was tested for the cytotoxicity against human leukemic DC-3F/ADII cell lines, activity is expressed as IC50 values.; type: functional, cell-based; settings: Cricetulus griseus
CEM-VM1 = assay: The compound was tested for the cytotoxicity against human leukemic CEM/VM-1 cell lines; type: functional, cell-based
CCRF-CEM = assay: The compound was tested for the cytotoxicity against human leukemic CCRF-CEM cell lines; type: functional, cell-based
CEM-VLB = assay: The compound was tested for the cytotoxicity against human leukemic CEM/VBL cell lines; type: functional, cell-based
[10] = The compound was tested for the cytotoxicity DC-3F cell lines; type: functional, cell-based; settings: Cricetulus griseus, DC3F

Row | IC50 (DNA topoisomerase II) [nM] | Compound | IC50 (HL-60) [nM] | IC50 (L1210) [nM] | also measured
1 | > 100000 | OCc1ccc(Sc2c3ccccc3nc3ccccc23)cc1 | 3330 | – | –
2 | 20000 | O=C(O)CCC(=O)Nc1cc(CO)cc(Nc2c3ccccc3nc3ccccc23)c1 | 5000 | 330 | IC50 (CCRF S-180): 1070 nM
3 | – | Cl.Nc1cc(CO)cc(Nc2c3ccccc3nc3ccccc23)c1 | 25 | – | AWC (Mus musculus [1]): -0.3 g; AWC (Mus musculus [2]): -1.9 g; AWC (Mus musculus [3]): 0.1 g; AWC (Mus musculus [4]): 0.6 g; AWC (Mus musculus [5]): -0.4 g; T/C (Mus musculus [6]): 0.55 and 0.23; T/C (Mus musculus [7]): 0.23 and 0.18; AWC (Mus musculus [8]): 0.6 g; T/C (Mus musculus [9]): 0.13 and 0.14
4 | > 100000 | O=C(O)CCC(=O)Nc1cc(COC(=O)CCC(=O)O)cc(Nc2c3ccccc3nc3ccccc23)c1 | 4300 | 990 | IC50 (CCRF S-180): 1830 nM
5 | 20000 | CNC(=O)OCc1ccc(Sc2c3ccccc3nc3ccccc23)cc1 | 1960 | – | –
6 | 1000 | Nc1cc(CO)cc(Nc2c3ccccc3nc3ccccc23)c1 | – | 16 | IC50 (DC3F/AD-II): 54 nM; IC50 (CEM-VM1): 1600 nM; IC50 (CCRF-CEM): 263 nM; IC50 (CEM-VLB): 3790 nM; IC50 (CCRF S-180): 30 nM; IC50 [10]: 5 nM
7 | 20000 | COc1ccc2c(Oc3ccc(CO)cc3)c3ccccc3nc2c1 | 1040 | – | –
8 | > 100000 | OCc1ccc(Oc2c3ccccc3nc3ccccc23)cc1 | 12800 | – | –
9 | > 100000 | COc1ccc2c(Oc3ccc(COC(=O)NC(C)C)cc3)c3ccccc3nc2c1 | 420 | – | –
10 | < 1000 | CC(=O)CCC(=O)Nc1cc(COC(=O)CCC(C)=O)cc(Nc2c3ccccc3nc3ccccc23)c1 | 15 | 98 | IC50 (CCRF S-180): 97 nM
11 | 50000 | CNC(=O)OCc1ccc(Oc2c3ccccc3nc3cc(OC)ccc23)cc1 | 950 | – | –
12 | – | CC(=O)OCc1cc(N)cc(Nc2c3ccccc3nc3ccccc23)c1 | 28 | 34 | –
13 | > 100000 | CNC(=O)OCc1ccc(Sc2c3ccccc3nc3cc(OC)ccc23)cc1 | 2710 | – | –
14 | 20000 | CNC(=O)OCc1ccc(Oc2c3ccccc3nc3ccccc23)cc1 | 680 | – | –
15 | 50000 | CC(C)NC(=O)OCc1ccc(Sc2c3ccccc3nc3ccccc23)cc1 | 2830 | – | –
16 | > 100000 | COc1ccc2c(Sc3ccc(COC(=O)NC(C)C)cc3)c3ccccc3nc2c1 | 1550 | – | –
17 | < 1000 | CC(=O)CCC(=O)Nc1cc(CO)cc(Nc2c3ccccc3nc3ccccc23)c1 | 25 | 45 | IC50 (CCRF S-180): 70 nM
18 | 50000 | COc1ccc2c(Sc3ccc(CO)cc3)c3ccccc3nc2c1 | 1830 | – | –
19 | – | CC(=O)Nc1cc(CO)cc(Nc2c3ccccc3nc3ccccc23)c1 | 18 | 28 | –
20 | 20000 | CC(C)NC(=O)OCc1ccc(Oc2c3ccccc3nc3ccccc23)cc1 | 1490 | – | –
